From paper PMC7894357 (Chemmedchem, 2020)

How the values were obtained:
HIV‐2 = type: cell-based; conditions: CEM-TK(-), read-out: EC50 CEM/TK− HIV‐1
Summary of the method: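 CEM/TK⁻ cells (~3×10⁵ cells/mL) were infected with HIV‑1(III_B) or HIV‑2(ROD) at 100 CCID₅₀/mL and cultured with serial dilutions of test compound. After 4–5 days at 37 °C in humidified CO₂, giant (syncytium) cell formation was scored microscopically. EC50 is the concentration that halves giant cell formation. Values are mean ±SD of n=2–3 independent experiments.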

[1] = Cytotoxicity: inhibition of CD4+ T-cell; type: cell-based; conditions: human, CEM/0 cells (CD4+ T cells)
[2] = symmetric TriPPPro-compounds, PB pH 7.3; cited from earlier work
[3] = previous work; cited from earlier work

EC50 (HIV‐2) [µM]	Compound	CC50 [1] [µM]	half-life in PB (t1/2) [2] [h]	half-life in CEM/0 cell extracts (t1/2) [3] [h]
> 50	Cc1cn([C@H]2C=C[C@@H](CO)O2)c(=O)[nH]c1=O [d4T 1, 3'‐deoxy‐2',3'‐didehydrothymidine]	> 50	–	–
–	CCCCCCCCCC(=O)Oc1ccc(COP(=O)(OCc2ccc(OC(=O)CCCCCCCCC)cc2)OP(=O)(O)OP(=O)(O)OC[C@@H]2C=C[C@H](n3cc(C)c(=O)[nH]c3=O)O2)cc1 [γ‐(AB−C9,AB−C9)‐d4TTP]	–	44	2.8
–	γ‐(AB−C4,AB−C4)‐d4TTP	–	22	0.43
